NR2E3 ag-1 = NR2E3 agonists in two-hybrid cells, primary screen, cell-based, luminescence, CHO-S, Gal4-NCOR/VP16-NR2E3. Photoreceptor-specific nuclear receptor (Homo sapiens), Q9Y5X4. luciferase. inhibition of corepressor binding, % at 3.98 µM. 0.35% of 360,000 active;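 active = inhibition above the mean of all tested compounds plus 3 SD, cut at about 70% in these data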;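 also: higher means lower luciferase signal from less NR2E3 corepressor binding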
Target sequence (Q9Y5X4 whole entry, looked up, the tested form may be a part): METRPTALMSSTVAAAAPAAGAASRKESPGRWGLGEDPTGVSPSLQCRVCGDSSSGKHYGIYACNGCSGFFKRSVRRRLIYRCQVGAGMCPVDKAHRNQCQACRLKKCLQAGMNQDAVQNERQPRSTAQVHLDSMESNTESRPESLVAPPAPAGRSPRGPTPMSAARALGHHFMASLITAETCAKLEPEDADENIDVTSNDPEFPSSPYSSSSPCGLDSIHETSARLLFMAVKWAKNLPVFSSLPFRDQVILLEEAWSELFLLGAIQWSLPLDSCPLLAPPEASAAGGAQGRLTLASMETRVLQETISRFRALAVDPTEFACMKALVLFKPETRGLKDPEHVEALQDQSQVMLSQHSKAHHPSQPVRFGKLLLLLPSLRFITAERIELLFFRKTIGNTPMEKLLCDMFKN
PG9 binder = binders of HIV-1 gp120 antibody PG9, primary screen, biochemical, TR-FRET | TR-FRET gp120-PG9 antibody binding | inhibition, % at 6.7 µM | 0.43% of 360,000 active; in the data active = inhibition above about 8.5%
Rev-erbA mod = modulators of Rev-erb alpha DNA binding, primary screen, biochemical, FITC-DNA, fluorescence polarization, uHTS | Nuclear receptor subfamily 1 group D member 1 (Homo sapiens), P20393 | Rev-erbα–FITC-DNA binding, 90 min | activity, % at 10 µM | 0.79% of 370,000 active | AID 1259318, 2017;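 active = activity above about 14%, limit read from the data; passing the limit was not always enough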
NR2E3 ag-2 = inhibitors of NR2E3-RetCOR corepressor binding, primary screen, NR2E3 agonist project, biochemical, TR-FRET, GST-NR2E3, biotin-RetCOR | 0.12% of 320,000 active | Photoreceptor-specific nuclear receptor (Homo sapiens), Q9Y5X4 | inhibition of corepressor binding, % at 4.78 µM | 1536-well;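 active = percent inhibition above the cutoff of mean plus 3 SD of all tested compounds, set per screening campaign, cut at about 20% in these data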
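system = GST-tagged NR2E3 plus biotinylated RetCOR corepressor | input = 1.35 nM GST-NR2E3 | also added = 7 nM biotin-RetCOR | schedule = 5 h incubation at 4 °C | measured by = TR-FRET with europium anti-GST and streptavidin-D2, 340 nm excitation | read-out = percent loss of FRET ratio relative to control wells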
NR2E3 ag conf = NR2E3 agonist confirmation in cells, cell-based, luminescence, CHO-S two-hybrid; shares compounds with NR2E3 ag-1; inhibition, % at 3.98 µM; 51% of 2,300 active; CHO-S mammalian two-hybrid NR2E3-NCOR, luciferase luminescence;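 active = average inhibition above a cutoff equal to the mean inhibition of all tested compounds plus one SD, cut at about 70% in these data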
VP16 counter = GAL4-VP16 reporter modulators, confirmation, counter-screen for NR2E3 agonist project, cell-based, luminescence, CHO-S, high throughput. shares compounds with NR2E3 ag-1. CHO-S GAL4-VP16 luciferase reporter. inhibition, % at 3.98 µM. 29% of 2,300 active. AID 624379, 2012;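 active = mean inhibition above a cutoff equal to the average over all tested compounds plus one standard deviation, cut at about 70% in these data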;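 also: luciferase from a UAS reporter driven by GAL4-VP16 transactivation; higher means less reporter light so more repression of VP16 activity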
Large screens that a line does not name were inactive (follow-up assays come after a bar, where shown). An excerpt weighted towards active compounds, which were near 1.5% of everything screened.

O=S(=O)(Nc1ccc(F)cc1Cl)c1ccc(-c2cnc(C3CC3)o2)cc1	NR2E3 ag-1 71 | NR2E3 ag conf inactive | VP16 counter inactive
COC(=O)[C@]12C[C@H](CC(=O)NCc3ccc(OC)c(OC)c3)C(=O)N(Cc3ccco3)C1=C[C@H](C(C)C)O[C@@H]2C1CC1	none (no result: NR2E3 ag-1, PG9 binder, NR2E3 ag-2)
O=C(NCc1ccccc1CN1CCCC1)c1cccc(N2CCCC2=O)c1	NR2E3 ag-1 78 | NR2E3 ag conf inactive | VP16 counter inactive
C[n+]1c(/C=C/c2ccc(O)cc2)ccc2ccccc21	none
CCOC(=O)CC[C@@]1(C(=O)OCC)C[C@@H](CC(=O)NCc2cccs2)C(=O)N2CCCC=C21	none (no result: NR2E3 ag-1, PG9 binder, NR2E3 ag-2)
COc1ccc(NC(=O)N2CCC(c3nc4ccc(Cl)cc4[nH]3)CC2)cc1OC	none (no result: NR2E3 ag-1, PG9 binder, NR2E3 ag-2)
Nc1ncnc2c(C3OC(CO)C(O)C3O)scc12 (stereo not given)	NR2E3 ag-1 100 (no result: NR2E3 ag-2) | NR2E3 ag conf 97 | VP16 counter 96
Cc1ccc(F)cc1CNC(=O)c1cc(COc2ccc3ncccc3c2)on1	NR2E3 ag-1 79 | NR2E3 ag conf 96 | VP16 counter 86
Cc1cc(=O)n2nc(N3CCC(C(=O)N4CCN(c5ccccc5)CC4)CC3)sc2n1	none
Cc1ccc(NS(=O)(=O)c2ccc(-c3cnc(C4CC4)o3)cc2)c(C)c1	NR2E3 ag-1 79 | NR2E3 ag conf inactive | VP16 counter inactive
CCOc1ccc(-n2c(SC/C=C/c3ccccc3)nnc2-c2ccco2)cc1	none (no result: NR2E3 ag-1, PG9 binder, NR2E3 ag-2)
COC(=O)c1cc(-c2cc(F)cc(OC)c2)c(=O)n2c1CCC2	none (no result: NR2E3 ag-1, PG9 binder, NR2E3 ag-2)
CC(C)(C)C(=O)Cn1c(=O)n(CC2CCCO2)c(=O)c2ccccc21 (stereo not given)	none
CCCN1CCS(=O)(=O)N(Cc2cn(Cc3ccc(Cl)cc3)nn2)C(C(=O)OC)C1 (stereo not given)	none (no result: NR2E3 ag-1, PG9 binder, NR2E3 ag-2)
Cc1ccc(NS(=O)(=O)c2ccc(NC(=O)C3CC3)cc2)c(C)c1	none | NR2E3 ag conf inactive | VP16 counter inactive
CC1(c2ccc3ccccc3c2)NC(=O)N(CC(=O)N2CCN(Cc3ccccc3)CC2)C1=O (stereo not given)	none (no result: PG9 binder, Rev-erbA mod) | NR2E3 ag conf 70 | VP16 counter inactive
CCOc1ccc(-n2c(SCC(=O)Nc3ccc(S(=O)(=O)Nc4cc(C)nc(C)n4)cc3)nnc2-c2ccc(OC)cc2)cc1	none (no result: NR2E3 ag-1, PG9 binder, NR2E3 ag-2)
Cc1cc(C)nc(SCC(=O)Nc2ccc(N3CCOCC3)c(Cl)c2)n1	NR2E3 ag-1 74 | NR2E3 ag conf 89 | VP16 counter 79
N#Cc1cc2ccccc2nc1SCc1ccccn1	none
CN=c1scc(-c2ccccc2F)n1/N=C/c1ccc[nH]1	NR2E3 ag-1 97 | NR2E3 ag conf 90 | VP16 counter 80
CC(C)(C)NC(=O)[C@H]1CCC2C3CCC4NC(=O)C=C[C@]4(C)C3CC[C@@]21C (stereo not given in full)	none (no result: NR2E3 ag-1, PG9 binder, NR2E3 ag-2)
CCCc1cc(=O)n2nc(N3CCC(C(=O)N4CCN(c5ccc(OC)cc5)CC4)CC3)sc2n1	none | NR2E3 ag conf 75 | VP16 counter inactive
CCCC(=O)N1CCN(c2ccc(NC(=O)c3cc4ccccc4o3)cc2Cl)CC1	none | NR2E3 ag conf inactive | VP16 counter inactive
Cc1cc(=O)[nH]c(SCC(=O)Nc2ccc3c(c2)CCC3)c1C#N	none | NR2E3 ag conf inactive | VP16 counter inactive
O=S(=O)(c1ccccc1)N1CCN(c2cc(-c3ccccc3)nc3ncnn23)CC1	none
CCOc1ccccc1C1NC(=O)NC(C)=C1C(=O)OC1CCCCC1 (stereo not given)	none
CC(C)(C)c1ccc(OCC(O)CN2CCc3ccccc3C2)cc1 (stereo not given)	NR2E3 ag-1 85 | NR2E3 ag conf inactive | VP16 counter inactive
CCc1nc(N)c(C#N)c(-c2ccc(F)cc2)c1C	none
CCCOc1cccc(C2/C(=C(/O)c3ccc4c(c3)CC(C)O4)C(=O)C(=O)N2CCN2CCOCC2)c1 (stereo not given)	none
COCCn1c(=NC(=O)c2cc(Cl)sc2Cl)sc2cc(S(N)(=O)=O)ccc21	none
Cc1ccc(N2CCN(S(=O)(=O)c3c(C)nc4scc(C)n4c3=O)CC2)c(C)c1	none | NR2E3 ag conf inactive | VP16 counter inactive
COc1ccc(N2C(=NC(=O)C3CCCCC3)SC3CS(=O)(=O)CC32)cc1OC (stereo not given)	none
Cc1occc1C(=O)N1CCN(c2ccc(Cl)c(Cl)c2)CC1	none | NR2E3 ag conf 81 | VP16 counter inactive
CCC[C@H]1[C@@H](OC(=O)NCc2ccc(Cl)c(Cl)c2)CC[C@@]23CCCN2C(=O)CCC[C@@H]13	none (no result: NR2E3 ag-1, PG9 binder, NR2E3 ag-2)
COCCOC(=O)N(C)C[C@@H]1OCCCC[C@H](C)Oc2ccc(NC(=O)Nc3ccccc3)cc2C(=O)N([C@@H](C)CO)C[C@H]1C	none (no result: NR2E3 ag-1, PG9 binder, NR2E3 ag-2)
O=C(O)CN1C(=O)/C(=C/C=C/c2ccccc2)SC1=S	none
O=C(c1cc2nc(-c3ccc(F)cc3)cc(C(F)(F)F)n2n1)N1CCCCC1c1cccnc1 (stereo not given)	none | NR2E3 ag conf 88 | VP16 counter inactive
COc1ccccc1NC(=O)Cc1nn(C)c(=O)c2ccccc12	NR2E3 ag-1 74 (no result: PG9 binder, Rev-erbA mod) | NR2E3 ag conf 73 | VP16 counter inactive
Cc1ccc(/C=C2\SC(=S)N(CCCC(=O)Nc3cccnc3)C2=O)cc1	NR2E3 ag-1 91 (no result: PG9 binder, Rev-erbA mod) | NR2E3 ag conf inactive | VP16 counter 90
O=C1C(=O)N(c2nccs2)C(c2ccccc2)/C1=C(\O)c1ccc2c(c1)OCCO2 (stereo not given)	NR2E3 ag-1 76 (no result: PG9 binder, Rev-erbA mod) | NR2E3 ag conf 82 | VP16 counter inactive
COc1cc(NC(C(=O)Nc2cccc(C(C)=O)c2)c2ccccc2)cc(OC)c1OC (stereo not given)	none | NR2E3 ag conf inactive | VP16 counter inactive
CNc1nc(SCC(=O)Nc2ccc(Cl)c(Cl)c2)nc(N2CCOCC2)n1	none
COc1cc(OC)c(OC)cc1CNC(=O)c1cccc(S(=O)(=O)N2CCc3ccccc3C2)c1	NR2E3 ag-1 91 (no result: NR2E3 ag-2) | NR2E3 ag conf 96 | VP16 counter 81
COC(=O)[C@]12C[C@H](CC(=O)N3CCCC3)C(=O)N(Cc3ccc(Cl)cc3Cl)C1=C[C@H](C(C)(C)C)O[C@@H]2C	none (no result: NR2E3 ag-1, PG9 binder, NR2E3 ag-2)
Cc1ccc(NC(=O)CSc2nc3ccccc3c(=O)[nH]2)cc1[N+](=O)[O-]	none (no result: NR2E3 ag-2) | NR2E3 ag conf inactive | VP16 counter inactive
Cc1cc(=O)[nH]c(SCC(=O)Nc2ccc(F)cc2)c1C#N	none
Cc1ccc(Cl)cc1N1CCN(S(=O)(=O)c2c(C)nc3scc(C)n3c2=O)CC1	none
COC(=O)[C@]12C[C@H](CC(=O)NCC34CC5CC(CC(C5)C3)C4)C(=O)N(CCc3ccc(OC)c(OC)c3)C1=C[C@H](C(C)(C)C)O[C@@H]2C	none (no result: NR2E3 ag-1, PG9 binder, NR2E3 ag-2)
Nc1ncnc2c1ncn2[C@@H]1O[C@H](CO)[C@H](O)C1O (stereo not given in full)	none (no result: NR2E3 ag-1, PG9 binder, NR2E3 ag-2)

Screening data (PubChem BioAssay)
